From ChEMBL document CHEMBL1154674, “Synthesis and evaluation of three 18F-labeled aminophenylbenzothiazoles as amyloid imaging agents” (J Med Chem, 2009)

Tests used:
Assay type in all cases: ADME, organism-based, Macaca mulatta
[1] = Drug level in normal rhesus monkey thalamus assessed as standard uptake value at 109.4 MBq, iv after 123 mins by microPET; conditions: in vivo, 2.05 h
[2] = Drug level in normal rhesus monkey cerebellum assessed as standard uptake value at 109.4 MBq, iv after 27.5 mins by microPET; conditions: in vivo
Outline: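 Single normal rhesus monkey; each tracer given iv via the vena saphena, with 1 day between tracer injections. Dynamic μPET ran 180 min (5×60 s, 5×120 s, 9×300 s, 12×600 s). Images were reconstructed by filtered back projection with a RAMP filter. Regional time-activity curves were expressed as SUV.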

[3] = Drug level in normal rhesus monkey pons assessed as standard uptake value at 109.4 MBq, iv after 12.5 mins by microPET; conditions: in vivo
[4] = Drug level in normal rhesus monkey frontal cortex assessed as standard uptake value at 109.4 MBq, iv after 0.125 mins by microPET; conditions: in vivo, 7 s
[5] = Drug level in normal rhesus monkey parietal cortex assessed as standard uptake value at 109.4 MBq, iv after 69 mins by microPET; conditions: in vivo, 1.15 h
[6] = Drug level in normal rhesus monkey parietal cortex assessed as standard uptake value at 109.4 MBq, iv after 123 mins by microPET; conditions: in vivo, 2.05 h
[7] = Drug level in normal rhesus monkey thalamus assessed as standard uptake value at 109.4 MBq, iv after 9.5 mins by microPET; conditions: in vivo
[8] = Drug level in normal rhesus monkey cerebellum assessed as standard uptake value at 109.4 MBq, iv after 0.875 mins by microPET; conditions: in vivo, 52 s
[9] = Drug level in normal rhesus monkey pons assessed as standard uptake value at 109.4 MBq, iv after 6.5 mins by microPET; conditions: in vivo
[10] = Drug level in normal rhesus monkey white matter assessed as standard uptake value at 109.4 MBq, iv after 0.875 mins by microPET; conditions: in vivo, 52 s
[11] = Drug level in normal rhesus monkey parietal cortex assessed as standard uptake value at 109.4 MBq, iv after 0.375 mins by microPET; conditions: in vivo, 22 s
[12] = Drug level in normal rhesus monkey thalamus assessed as standard uptake value at 109.4 MBq, iv after 42.5 mins by microPET; conditions: in vivo
[13] = Drug level in normal rhesus monkey thalamus assessed as standard uptake value at 109.4 MBq, iv after 32.5 mins by microPET; conditions: in vivo
[14] = Drug level in normal rhesus monkey cerebellum assessed as standard uptake value at 81.2 MBq, iv after 85 mins by microPET; conditions: in vivo
Outline: (§1)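 One normal rhesus monkey, each tracer given iv via the vena saphena (81.2, 96.3 or 109.4 MBq), with 1 day between tracer injections. Dynamic brain μPET over 180 min used frames of 5 × 60 s, 5 × 120 s, 9 × 300 s and 12 × 600 s. Images were reconstructed by filtered back projection with a RAMP filter. Regional time-activity curves were expressed as SUV.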

[15] = Drug level in normal rhesus monkey thalamus assessed as standard uptake value at 81.2 MBq, iv after 1.5 mins by microPET; conditions: in vivo, 0.025 h
[16] = Drug level in normal rhesus monkey pons assessed as standard uptake value at 81.2 MBq, iv after 175 mins by microPET; conditions: in vivo
[17] = Drug level in normal rhesus monkey pons assessed as standard uptake value at 81.2 MBq, iv after 12 mins by microPET; conditions: in vivo, 0.2 h
[18] = Drug level in normal rhesus monkey cerebellum assessed as standard uptake value at 81.2 MBq, iv after 47.5 mins by microPET; conditions: in vivo; outline: as §1
[19] = Drug level in normal rhesus monkey thalamus assessed as standard uptake value at 81.2 MBq, iv after 27.5 mins by microPET; conditions: in vivo
[20] = Drug level in normal rhesus monkey frontal cortex assessed as standard uptake value at 81.2 MBq, iv after 6 mins by microPET; conditions: in vivo, 0.1 h
[21] = Drug level in normal rhesus monkey parietal cortex assessed as standard uptake value at 81.2 MBq, iv after 6 mins by microPET; conditions: in vivo, 0.1 h
[22] = Drug level in normal rhesus monkey white matter assessed as standard uptake value at 152.9 MBq, iv after 12 mins by microPET; conditions: in vivo, 0.2 h
[23] = Drug level in normal rhesus monkey frontal cortex assessed as standard uptake value at 152.9 MBq, iv after 14 mins by microPET; conditions: in vivo
Outline: (§2)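 Single normal rhesus monkey; tracer given iv via the vena saphena, 1 day apart from the other tracer injections. Dynamic μPET ran 90 min (5×60 s, 5×120 s, 9×300 s, 3×600 s). Images were reconstructed by filtered back projection with a RAMP filter. Regional time-activity curves were expressed as SUV.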

[24] = Drug level in normal rhesus monkey cerebellum assessed as standard uptake value at 152.9 MBq, iv after 27.5 mins by microPET; conditions: in vivo; outline: as §2
[25] = Drug level in normal rhesus monkey white matter assessed as standard uptake value at 152.9 MBq, iv after 37.5 mins by microPET; conditions: in vivo, 0.625 h
[26] = Drug level in normal rhesus monkey frontal cortex assessed as standard uptake value at 152.9 MBq, iv after 4.5 mins by microPET; conditions: in vivo, 0.075 h; outline: as §2
[27] = Drug level in normal rhesus monkey frontal cortex assessed as standard uptake value at 152.9 MBq, iv after 2.5 mins by microPET; conditions: in vivo; outline: as §2
[28] = Drug level in normal rhesus monkey pons assessed as standard uptake value at 152.9 MBq, iv after 37.5 mins by microPET; conditions: in vivo, 0.625 h
[29] = Drug level in normal rhesus monkey frontal cortex assessed as standard uptake value at 152.9 MBq, iv after 6 mins by microPET; conditions: in vivo, 0.1 h; outline: as §2
[30] = Drug level in normal rhesus monkey parietal cortex assessed as standard uptake value at 152.9 MBq, iv after 27.5 mins by microPET; conditions: in vivo
[31] = Drug level in normal rhesus monkey cerebellum assessed as standard uptake value at 96.3 MBq, iv after 135 mins by microPET; conditions: in vivo, 2.25 h; outline: as §1
[32] = Drug level in normal rhesus monkey pons assessed as standard uptake value at 96.3 MBq, iv after 155 mins by microPET; conditions: in vivo
[33] = Drug level in normal rhesus monkey frontal cortex assessed as standard uptake value at 96.3 MBq, iv after 42.5 mins by microPET; conditions: in vivo
[34] = Drug level in normal rhesus monkey parietal cortex assessed as standard uptake value at 96.3 MBq, iv after 47.5 mins by microPET; conditions: in vivo
[35] = Drug level in normal rhesus monkey pons assessed as standard uptake value at 96.3 MBq, iv after 1.5 mins by microPET; conditions: in vivo, 0.025 h
[36] = Drug level in normal rhesus monkey pons assessed as standard uptake value at 96.3 MBq, iv after 10 mins by microPET; conditions: in vivo
[37] = Drug level in normal rhesus monkey white matter assessed as standard uptake value at 96.3 MBq, iv after 12 mins by microPET; conditions: in vivo, 0.2 h
[38] = Drug level in normal rhesus monkey white matter assessed as standard uptake value at 96.3 MBq, iv after 52.5 mins by microPET; conditions: in vivo, 0.875 h

Compound: Nc1ccc2nc(-c3ccc([18F])cc3)sc2c1
- SUV [1]: 4.63
- SUV [2]: 4.16
- SUV [3]: 4.65
- SUV [4]: -0.06
- SUV [5]: 4.1
- SUV [6]: 3.56
- SUV [7]: 5.36
- SUV [8]: 3.51
- SUV [9]: 4.08
- SUV [10]: 1.16
- SUV [11]: 0.34
- SUV [12]: 5.55
- SUV [13]: 5.59

Compound: CNc1ccc2nc(-c3ccc([18F])cc3)sc2c1
- SUV [14]: 1.864
- SUV [15]: 2.705
- SUV [16]: 5.471
- SUV [17]: 5.701
- SUV [18]: 1.883
- SUV [19]: 5.4
- SUV [20]: 5.127
- SUV [21]: 4.972

Compound: [11CH3]Nc1ccc(-c2nc3ccc(O)cc3s2)cc1 [PITTSBURGH COMPOUND B]
- SUV [22]: 1.434
- SUV [23]: 1.904
- SUV [24]: 1.258
- SUV [25]: 1.095
- SUV [26]: 2.11
- SUV [27]: 1.133
- SUV [28]: 1.229
- SUV [29]: 2.184
- SUV [30]: 1.221

Compound: CN(C)c1ccc2nc(-c3ccc([18F])cc3)sc2c1
- SUV [31]: 0.94
- SUV [32]: 1.87
- SUV [33]: 1.96
- SUV [34]: 1.72
- SUV [35]: 0.8
- SUV [36]: 1.57
- SUV [37]: 1.31
- SUV [38]: 1.4
